Screening data: PubChem, several laboratories
Hits are enriched below; roughly 3.1% of the tested compounds scored in any of these assays.
PAFAH1B3 inh = inhibitors of human PAFAH1B3; inhibition, % at 3.39 µM; hit rate 0.28% among 340,000; Q15102; recombinant PAFAH1B3, FP-rhodamine probe, fluorescence polarization;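 active = inhibition above the screen-wide average of all tested compounds plus 3 SD, cut at about 25% in these data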;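 also: 0% = enzyme with DMSO only and 100% = wells lacking PAFAH1B3 protein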
Target sequence (Q15102 whole entry, looked up): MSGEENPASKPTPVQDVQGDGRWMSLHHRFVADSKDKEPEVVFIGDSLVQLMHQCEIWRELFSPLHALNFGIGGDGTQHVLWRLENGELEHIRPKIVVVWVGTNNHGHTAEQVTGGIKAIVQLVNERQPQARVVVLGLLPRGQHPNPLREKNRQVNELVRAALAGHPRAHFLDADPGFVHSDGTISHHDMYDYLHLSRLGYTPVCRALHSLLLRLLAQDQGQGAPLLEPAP
pPAFAH inh = pPAFAH (human) enzyme inhibition | Q13093 | recombinant pPAFAH, FP-rhodamine probe fluorescence polarization | inhibition, % at 3.39 µM | hit rate 1.5% among 330,000;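 active = inhibition above the mean inhibition across the screen plus 3 SD, cut at about 25% in these data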;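 also: inhibitors block binding of the rhodamine activity-based probe so polarization drops; 0% = enzyme with DMSO and 100% = wells lacking pPAFAH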
Target sequence (Q13093 whole entry, looked up): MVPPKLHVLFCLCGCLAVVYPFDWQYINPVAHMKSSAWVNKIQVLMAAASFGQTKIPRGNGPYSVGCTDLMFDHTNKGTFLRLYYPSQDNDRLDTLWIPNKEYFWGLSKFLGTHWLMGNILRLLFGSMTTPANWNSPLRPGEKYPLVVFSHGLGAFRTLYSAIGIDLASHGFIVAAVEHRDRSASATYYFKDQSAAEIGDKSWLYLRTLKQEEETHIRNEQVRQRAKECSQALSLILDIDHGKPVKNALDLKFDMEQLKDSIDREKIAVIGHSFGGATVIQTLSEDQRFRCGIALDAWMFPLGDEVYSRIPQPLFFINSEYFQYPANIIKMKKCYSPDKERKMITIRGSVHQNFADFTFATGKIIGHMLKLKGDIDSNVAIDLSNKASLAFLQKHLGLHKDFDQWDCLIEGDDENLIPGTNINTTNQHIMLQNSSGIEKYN
PAFAH2 FP inh = inhibitors of human PAFAH2; Q99487; recombinant PAFAH2, FP-rhodamine activity probe, fluorescence polarization; inhibition, % at 3.39 µM; hit rate 0.99% among 340,000; AID 492956;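 active = inhibition above the mean over all tested compounds plus 3 SD, cut at about 30% in these data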;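 also: inhibitors block probe labeling of enzyme so polarization drops; 0% = enzyme with DMSO and 100% = wells lacking PAFAH2 protein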
PAFAH1B2 FP inh = PAFAH1B2 (human) inhibition. P68402. recombinant PAFAH1B2, FP-rhodamine activity probe, fluorescence polarization. inhibition, % at 3.39 µM. hit rate 1.2% among 340,000. AID 492953;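 active = inhibition above the mean of all tested compounds plus 3 SD, cut at about 24% in these data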;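 also: 0% = enzyme with DMSO and 100% = wells lacking PAFAH1B2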
Apaf1 inhib = inhibitors of human Apaf-1 apoptosome | O14727 | reconstituted apoptosome caspase-3 activity, DEVD-Rh110 fluorescence | inhibition, % at 20 µM | hit rate 0.71% among 330,000; active = inhibition of at least 40% at 20 µM;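 also: plate controls were DMSO wells for no effect and DEVD-CHO caspase inhibitor wells for full effect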
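System: Apoptosome proteins | Medium: Hepes pH 7.5 with detergent and BSA | Also added: Cytochrome c trigger plus (Z-DEVD)2-Rh110 caspase-3 substrate | Incubation: 30 min compound preincubation, 50 min activation, room temperature | Detection: Rhodamine 110 fluorescence at Ex 480/Em 540 nm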
pPAFAH FP conf = confirmation of human plasma PAF acetylhydrolase (pPAFAH) inhibitors. hit rate 72% among 2,300. inhibition, % at 3.39 µM. recombinant pPAFAH, FP-Rh probe fluorescence polarization. shares compounds with pPAFAH inh;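 active = mean inhibition of the triplicate above the hit cutoff set for the earlier primary screen, cut at about 25% in these data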;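 also: 0% = enzyme with DMSO and 100% = wells lacking pPAFAH enzyme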
Active calls of the source: *; x = not tested or not shown.

SMILES | PAFAH1B3 inh | pPAFAH inh | PAFAH2 FP inh | PAFAH1B2 FP inh | Apaf1 inhib | pPAFAH FP conf
CCOc1ccc(CN(C)C(=O)c2ccc(S(=O)(=O)N(C)c3ccccc3OC)cc2)cc1 | 2 | 1 | 2 | 5 | 32 | x
CC(=O)Nc1cccc(NC(=O)CCN2C(=O)c3ccccc3S2(=O)=O)c1 | 3 | 53* | 4 | -1 | 4 | 3
CNc1ccc(Br)cc(C(=O)/C=C/c2ccc3c(c2)OCO3)c1=O | 5 | 45* | 31* | -1 | 28 | 28*
CCN(CC)S(=O)(=O)c1ccc(C(=O)NNC(=O)c2csc(N3CCOCC3)n2)cc1 | 13 | 48* | 5 | -1 | 0 | 5
CC1=C(C(=O)Nc2ccc(C(=O)N3CCN(c4cccc(Cl)c4)CC3)cc2)SCCO1 | 0 | 42* | 4 | 0 | 25 | 24
O=C1/C(=C/C=C/c2ccco2)SC(=S)N1NS(=O)(=O)c1ccccc1 | 45* | 74* | 67* | 32* | 27 | 69*
C=CCOC(=O)C1=C[C@@H](c2csc3ccccc23)[C@H](CCCO)[C@@H](OCC)O1 | 9 | -1 | 2 | -1 | 11 | x
Cc1ccc(S(=O)(=O)N2C(=O)CCC2C(=O)O/N=C(\N)c2cccc([N+](=O)[O-])c2)cc1 (stereo not drawn) | 6 | 9 | 2 | 1 | 13 | x
CCOc1ccc(CNc2ccc3c(c2)ncn3C)cc1 | 10 | -1 | 3 | 2 | 15 | x
COc1ccccc1C=NN=C(NN=Cc1ccccc1OC)NN=Cc1ccccc1OC | 6 | x | 14 | -2 | x | x
Cc1cc(-c2cc(C(=O)Nc3ccccc3)on2)nc(NC2CCCC2)n1 | x | 3 | x | x | 1 | x
O=C(CSc1nnc(SCc2ccccc2)s1)N/N=C/C=C/c1ccco1 | 5 | 44* | 23 | -4 | 15 | 40*
CN(C)S(=O)(=O)c1ccc(C(=O)OCc2nnc(-c3ccccc3)o2)cc1 | 3 | 0 | 4 | 4 | 15 | x
O=C(NCC(c1ccco1)N1CCCCC1)c1ccc(S(=O)(=O)Nc2ccccc2Cl)cc1 (stereo not drawn) | 1 | 1 | 0 | -1 | 9 | x
Cc1ccc(NC(=S)N(CCN(C)C)C(C)c2ccco2)cc1C (stereo not drawn) | 4 | 38* | 8 | 0 | 7 | 2
CCCCOC(=O)c1ccc(OC(=O)N2CCOCC2)cc1 | 7 | 94* | 36* | 4 | 2 | 97*
Cc1cc(C)n(Cc2ccc(C(=O)N/N=C/c3ccc(-c4ccc([N+](=O)[O-])cc4)o3)o2)n1 | 5 | 52* | 38* | -2 | -5 | 47*
O=C(COC(=O)c1ccccc1)Nc1ncc([N+](=O)[O-])s1 | 26* | 56* | 57* | 18 | 3 | 38*
N=C1CCC(=N)c2c1c(O)c1ccccc1c2O | 44* | 64* | 69* | 39* | 77* | 41*
Cc1ccc(-c2csc(N3CCC[C@@H]3C(=O)NCCn3c(-c4ccncc4)nc4ccccc43)n2)cc1 | 0 | 5 | -10 | -2 | 20 | x
O=C1CC(=O)N(Cc2ccco2)C(=S)N1 | -10 | 41* | 11 | 0 | 7 | 13
COc1ccc2sc(-c3ccc(N(C)C)cc3)c(C#CC(C)(C)O)c2c1 | 11 | 15 | 1 | -2 | 4 | x
O=C(/C=C/c1ccc(F)cc1)N1CCN(c2ncccn2)CC1 | 4 | -4 | 3 | 1 | 12 | x
Cc1oc2c(O)c(O)ccc2c(=O)c1-c1cnn(-c2ccccc2)c1 | 6 | 51* | 33* | 1 | 18 | 60*
CCOCCOc1cc(NCc2ccccc2)c2ncn(C(C)C)c2c1 | 0 | x | -3 | -2 | x | x
SMILES | PAFAH1B3 inh | pPAFAH inh | PAFAH2 FP inh | PAFAH1B2 FP inh | Apaf1 inhib | pPAFAH FP conf
O=C(CCc1ccccc1)NNC(=S)NC(=O)c1ccccc1 | 9 | 41* | 4 | 11 | -13 | -8
CCC1(c2ccc(C)cc2)NC(=O)N(C(C)C(=O)Nc2ccc(N3CCOCC3)cc2)C1=O (stereo not drawn) | 3 | 1 | 0 | -4 | -4 | x
COc1ccc(CNc2ncnc3c2[nH]c2cc(OC)c(OC)cc23)cc1 | 19 | 36* | 12 | 11 | -7 | 22
COc1cc(/C=C/C(=O)OCC(=O)NCCc2ccccc2)cc(OC)c1OC | -3 | 3 | 15 | -1 | 5 | x
CN(C)C(CNC(=O)c1cccc(S(=O)(=O)N2CC3(C)CC2CC(C)(C)C3)c1)c1ccco1 (stereo not drawn) | 3 | 4 | 11 | 13 | 18 | x
CCOc1ccc(-n2nc3cc(C)c(N)cc3n2)cc1 | 11 | -2 | 6 | 3 | 26 | x
CC(C)Cn1c(=O)c(C(=O)NCc2ccccn2)c(O)c2ccccc21 | 9 | 56* | -4 | -3 | 16 | 3
CCN(CC(=O)Nc1ccc(NC(C)=O)cc1)C(=O)C1COc2ccccc2O1 (stereo not drawn) | 2 | 7 | -3 | -1 | -21 | x
O=C(O)c1cccc(-c2ccc(/C=N/Nc3ccc([N+](=O)[O-])cc3)o2)c1 | 2 | 42* | 5 | 1 | 14 | 28*
CC(C)CNC1=CC(=O)CC(c2ccco2)C1 (stereo not drawn) | 3 | 10 | 18 | 5 | 5 | x
N#CCCN(CCC#N)C(=O)C1c2ccccc2Oc2ccccc21 | 18 | 65* | 27 | 21 | -7 | 2
Cc1c(CCC(=O)O)c(=O)oc2c(C)c3occ(-c4ccc(Br)cc4)c3cc12 | 7 | x | 11 | 5 | 29 | x
COc1ccc(S(=O)(=O)N2CCOCC2)cc1NC(=O)Cn1nnc2ccccc2c1=O | 6 | 2 | 5 | 2 | -2 | x
O=c1cc(-c2ccc(O)cc2)oc2c(-c3c(O)cc(O)c4c(=O)cc(-c5ccc(O)cc5)oc34)c(O)cc(O)c12 | 56* | 63* | 57* | 40* | -12 | 68*
CCOc1cc(C(=O)N2CCC3(CC2)NCCc2[nH]cnc23)cc(OCC)c1OCC | -6 | 4 | 4 | 7 | -7 | x
Nc1cc2nc3ccccc3oc-2cc1=O | 10 | 36* | 4 | 4 | 48* | 8
COc1ccc(C(CNC(=O)c2cccc(S(=O)(=O)Nc3ccc(F)cc3)c2)N2CCCCC2)cc1 (stereo not drawn) | 0 | x | 1 | -1 | x | x
CC(C)CC1NC(=O)c2ccc(Cl)cc2-n2c1nc1ccc(Cl)cc1c2=O (stereo not drawn) | x | 6 | x | x | 2 | x
N#CC(C#N)=C(N)/C(C#N)=C/c1cc(O)c(O)c(O)c1 | 39* | 39* | 35* | 33* | 8 | 60*
CCN(C(=O)C(C)N1C(=O)/C(=C/c2ccco2)SC1=S)C1CCS(=O)(=O)C1 (stereo not drawn) | 8 | 44* | 0 | 0 | 25 | 7
CCOc1ncccc1C(=O)Nc1cc(S(=O)(=O)N2CCCCCC2)ccc1OC | 8 | x | 10 | 4 | -2 | x
CCCC(=O)NC(c1cccs1)c1cc([N+](=O)[O-])c2cccnc2c1O (stereo not drawn) | 11 | 68* | 14 | 2 | x | 73*
